# KCNQ1 inh: inhibitors of human KCNQ1 potassium channel; P51787; CHO-K1 KCNQ1, FluxOR thallium flux fluorescence; active compounds read high; B-score at 10 µM; hit rate 1.3% among 310,000; AID 2642;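 active means compounds whose thallium flux B-score, printed positive for inhibition, exceeds three library SD while starting fluorescence stays within three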;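 further: channel opened by potassium depolarization with thallium stimulus after 20 min compound exposure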
# KCNK9 block: inhibitors of human KCNK9 two-pore domain potassium channel. HEK293 KCNK9, FluxOR thallium flux fluorescence; active compounds read low. B-score at 10 µM. hit rate 1.2% among 310,000. AID 488922;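 active means ratio B-score over 3 SD below the library mean, with starting fluorescence within 5 SD of its mean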;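 further: negative B-score means less thallium flux so channel inhibition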
# Target sequence (Q9NPC2 whole entry, looked up, the tested form may be a part): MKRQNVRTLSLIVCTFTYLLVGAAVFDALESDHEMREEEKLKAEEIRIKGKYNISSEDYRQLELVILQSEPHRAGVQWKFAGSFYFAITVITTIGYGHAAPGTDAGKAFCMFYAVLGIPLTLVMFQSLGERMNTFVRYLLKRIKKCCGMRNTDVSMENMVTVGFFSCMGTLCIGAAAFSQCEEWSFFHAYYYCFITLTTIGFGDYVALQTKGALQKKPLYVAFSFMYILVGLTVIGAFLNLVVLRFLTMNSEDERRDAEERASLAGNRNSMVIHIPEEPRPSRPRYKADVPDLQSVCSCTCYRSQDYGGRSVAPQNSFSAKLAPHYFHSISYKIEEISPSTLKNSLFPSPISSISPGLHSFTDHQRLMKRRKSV
# Kir21 block: blocks the mouse Kir2.1 inward-rectifier potassium channel. P35561. HEK293-Kir2.1, FluxOR thallium flux fluorescence; active compounds read low. B-score at 10 µM. hit rate 0.85% among 310,000;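 active means fluorescence ratio B-score at or below minus 3 SD of library scores, with starting-brightness B-score within 2 SD, cut at about -4.2 in these data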;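 further: channel flux triggered by added potassium and thallium sulfate stimulus; B-score of peak minus minimum fluorescence over baseline after thallium stimulus; more negative B-score means stronger Kir2.1 block with less thallium influx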
# KCNQ1 act: human KCNQ1 channel potentiation or activation; P51787; CHO-K1 KCNQ1, thallium flux FluxOR fluorescence; active compounds read high; B-score at 10 µM; hit rate 0.35% among 310,000; AID 2648;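 active means fluorescence ratio B-score, a plate-corrected score, at least three library SD, with initial intensity B-score within 5 SD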
#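 assay system = CHO-K1 cells stably expressing KCNQ1 | medium = assay buffer, equal DMSO in all wells | timing = 37 °C overnight plating, 90-min dark dye load, 20-min compound pretreatment | measured by = kinetic FluxOR thallium fluorescence, 10-s 1-Hz baseline, 110-s post-stimulus read | measure = fluorescence change relative to baseline, converted to B score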
# KCNK3 inh: human KCNK3 channel inhibition, primary screen; O14649; B-score at 10 µM; AID 602410; hit rate 0.84% among 340,000; CHO-KCNK3 thallium flux, FluxOR fluorescence; active compounds read low;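 active means B-score under library mean minus 4 SD, starting fluorescence ratio at most library mean plus 5 SD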;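 further: more negative B-score means stronger inhibition of thallium flux through KCNK3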
# Target sequence (O14649 whole entry, looked up): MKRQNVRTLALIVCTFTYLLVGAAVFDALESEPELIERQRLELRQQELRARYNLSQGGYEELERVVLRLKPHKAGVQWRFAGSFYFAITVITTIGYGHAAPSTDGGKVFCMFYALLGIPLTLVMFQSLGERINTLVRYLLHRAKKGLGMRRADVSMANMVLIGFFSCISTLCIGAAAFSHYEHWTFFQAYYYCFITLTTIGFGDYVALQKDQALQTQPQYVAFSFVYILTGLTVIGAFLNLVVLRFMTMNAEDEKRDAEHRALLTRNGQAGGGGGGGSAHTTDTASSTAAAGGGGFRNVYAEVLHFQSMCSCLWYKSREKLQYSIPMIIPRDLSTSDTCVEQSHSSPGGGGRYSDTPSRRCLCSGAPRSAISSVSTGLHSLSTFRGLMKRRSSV
# hERG rescue: compounds protecting human hERG from proarrhythmic drug block | activation (rescue from dofetilide block), less the hit threshold, % at 10 µM | Q12809 | CHO-hERG, FluxOR thallium flux, dofetilide IC70 present | hit rate 0.51% among 310,000 | AID 1511;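 active means activation above the mean of controls blocked by dofetilide plus 5 SD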;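 further: thallium influx through hERG after potassium depolarization seen as dye fluorescence rise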
# KCNQ1 inh valid: confirmation of human KCNQ1 potassium channel inhibitors | shares compounds with KCNQ1 inh | inhibition, % at 10 µM | KCNQ1 cell line, FluxOR thallium flux fluorescence | hit rate 93% among 1,600;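 active means primary screen active, with duplicate mean exceeding buffer control mean plus 3 SD of buffer wells, cut at about 28% in these data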;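 further: 0% = buffer control ratio and 100% = XE991 inhibitor control ratio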
# CHO Tl flux: KCNQ1 inhibitor counter-screen hit in parental CHO cells. shares compounds with KCNQ1 inh. parental CHO-K1, FluxOR thallium flux fluorescence ratio; active compounds read low; zero means no signal rise above baseline. fluorescence ratio (Tl flux) at 10 µM. hit rate 21% among 1,600;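 active means mean of duplicate thallium-flux fluorescence ratios in parental host cells more than 5 SD below the buffer control mean, cut at about 0.38 in these data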;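 further: ratio is peak minus minimum fluorescence divided by baseline fluorescence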
# KCNQ1 APC inh: blocks human KCNQ1 current in automated patch clamp | shares compounds with KCNQ1 inh | hit rate 20% among 490 | KCNQ1-CHO cells | calls only at 10 µM;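 active means KCNQ1 current drop exceeding 3 SD of negative control wells, seen in both duplicate runs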;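 further: steady state current during a 2 s step from -80 to +40 mV; negative values mean current inhibition and positive values mean potentiation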
# KCNQ2 spec: rat KCNQ2 inhibition in KCNQ1 inhibitor specificity screen | shares compounds with KCNQ1 inh | KCNQ2 cells, FluxOR thallium flux fluorescence | inhibition, % at 10 µM | hit rate 71% among 1,600;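 active means mean percent inhibition of the KCNQ2 thallium signal more than 5 SD above the buffer-only control wells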;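 further: KCNQ2 expressed in CHO cells; 0% = buffer control wells and 100% = XE-991 inhibitor control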
# KCNQ1-KCNE1 inh: human KCNQ1/KCNE1 inhibition in KCNQ1 specificity screen; shares compounds with KCNQ1 inh; KCNQ1/KCNE1 cells, FluxOR thallium flux fluorescence; inhibition, % at 10 µM; hit rate 77% among 1,600;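 active means mean percent inhibition of duplicate wells above the buffer-only control mean plus 3 SD of those controls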;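 further: 0% = buffer only wells and 100% = XE-991 inhibitor control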
# Starred values were filed as active, the others as inactive; i = inactive; nt = no result given; + = active, no number. A selection: hits, their analogues and other compounds. The true share with any hit is near 3.8%.
SMILES,KCNQ1 inh,KCNK9 block,Kir21 block,KCNQ1 act,KCNK3 inh,hERG rescue,KCNQ1 inh valid,CHO Tl flux,KCNQ2 spec,KCNQ1-KCNE1 inh,others
Cc1cc(C(=O)NC2CCCc3c2cnn3-c2ccc(C)c(C)c2)n(C)n1 (stereo not drawn),11*,i,0.38,i,i,-14.7,101.5*,0.466,90.7%*,84.5%*,KCNQ1 APC inh=i
CCCc1cc(NCc2ccccn2)n2nc(C)c(-c3ccccc3)c2n1,8*,i,-0.25,i,i,-16.3,55.5*,0.419,108.3%*,83.5%*,
COc1ccc(-c2nc(NC(=O)c3[nH]c(C)c(C(C)=O)c3C)sc2C)cc1,14*,i,0.64,i,-9.86*,-21.8,97.0*,0.277*,109.7%*,180.0%*,
CCOC(=O)c1cccc(Nc2nc(-c3cccnc3)nc3ccccc23)c1,7*,i,-0.02,i,i,-18.7,124.5*,0.389,122.0%*,+,KCNQ1 APC inh=i
NC(=O)CCN1CCN(Cc2nc(C(c3ccccc3)c3ccccc3)no2)CC1,i,i,1.26,i,i,-6.0,nt,nt,nt,nt,
O=C(CSc1nnc2n1CCCN2C(=S)Nc1ccc(Cl)cc1)c1ccccc1,9*,i,-0.12,i,i,-20.1,102.5*,0.525,i,70.0%*,KCNQ1 APC inh=i
CCOC(=O)C1CCN(c2ncnc3c2oc2ccc(Cl)cc23)CC1,7*,i,1.77,i,i,-13.6,62.5*,0.545,94.3%*,i,
CCn1c(=NC(=O)C2COc3ccccc3O2)sc2c(C)ccc(OC)c21 (stereo not drawn),7*,-7.99*,0.77,i,i,-15.6,85.0*,0.395,110.3%*,121.0%*,
O=C(N/N=C\c1ccc(-c2ccccc2[N+](=O)[O-])o1)C1COc2cc3ccccc3cc2O1 (stereo not drawn),i,i,-1.54,i,i,-7.8,nt,nt,nt,nt,
S=C(NCCNC(=S)Nc1ccccc1Cl)Nc1ccccc1Cl,7*,i,0.5,i,i,-5.4,62.0*,0.588,82.0%*,i,
COc1ccc(CCNC(=O)CN2C(=O)COc3ccc(S(=O)(=O)N4CCCC4)cc32)c(OC)c1,i,i,0.18,i,i,-6.8,nt,nt,nt,nt,
CN(C(=O)COc1cc(=O)n(C)c2ccccc12)c1cccc(Cl)c1,i,i,0.48,i,i,-14.4,nt,nt,nt,nt,
Cc1cc2ncn(C(=O)c3ccc(F)cc3)c2cc1C,i,i,0.41,i,i,-10.9,nt,nt,nt,nt,
O=S(=O)(c1ccc(S(=O)(=O)N(Cc2ccc(F)cc2)C2CCCC2)cc1)N1CCCC1,6*,i,-2.01,i,i,-8.7,57.0*,0.499,i,94.5%*,
CC(C)Oc1ccc(-c2nc(NCC3CCCO3)c3ccccc3n2)cc1 (stereo not drawn),8*,i,0.54,i,i,-14.2,98.5*,0.456,108.3%*,120.5%*,KCNQ1 APC inh=i
COc1cc(Cl)ccc1OCc1cc(C(=O)N2C[C@H]3CC[C@H]2C3)no1,i,i,-2.19,i,i,-11.2,nt,nt,nt,nt,
CCOc1ccc(Br)cc1S(=O)(=O)NC1CC(C)(C)NC(C)(C)C1,i,i,0.07,i,i,-4.8,nt,nt,nt,nt,
COc1ccc(C)cc1NC(=O)CCCN1C(=S)NC(C)(C)CC1C (stereo not drawn),6*,i,-0.63,i,i,-11.9,0.0,0.482,i,i,
COc1ccccc1NC(=O)CN1CCC(n2c(C)nc3cc(F)ccc32)CC1,8*,i,-0.61,i,i,-12.6,116.5*,0.441,96.7%*,98.0%*,KCNQ1 APC inh=i
CCOc1ccc(-n2c(SCC(=O)Nc3ccc4c(c3)OCO4)nc3ccccc3c2=O)cc1,i,i,-1.03,i,i,-7.1,nt,nt,nt,nt,
CCC(C)NCC(=O)Nc1ccc(S(N)(=O)=O)cc1 (stereo not drawn),i,i,-0.53,i,i,1.2,nt,nt,nt,nt,
COc1ccccc1CC(Cc1nc2ccccc2[nH]1)c1nc2ccccc2[nH]1 (stereo not drawn),8*,i,0.81,i,i,-17.7,47.0*,0.418,68.7%*,46.5%*,
COCC1CCN(Cc2cn[nH]c2-c2ccc(OC)c(F)c2)C1 (stereo not drawn),i,i,-0.62,i,i,-18.6,nt,nt,nt,nt,
COc1ccc(Nc2cc(C)nc(NCc3ccccc3)n2)cc1,8*,i,-13.9*,i,i,-28.0,124.0*,0.373*,89.0%*,97.5%*,
C[C@H](NC(=O)c1nc[nH]c1C(=O)NC1CCN(C(=O)OC(C)(C)C)CC1)C(=O)OCc1ccccc1,i,i,1.2,i,i,-17.5,nt,nt,nt,nt,
SMILES,KCNQ1 inh,KCNK9 block,Kir21 block,KCNQ1 act,KCNK3 inh,hERG rescue,KCNQ1 inh valid,CHO Tl flux,KCNQ2 spec,KCNQ1-KCNE1 inh,others
COc1ccc(C2CC(C)(c3ccc(OC)cc3)Nc3ccccc3N2)cc1 (stereo not drawn),i,i,1.12,i,i,-5.1,nt,nt,nt,nt,
COc1ccc(-c2csc3ncnc(N4CCN(c5ccccc5O)CC4)c23)cc1,8*,i,2.79,i,i,-9.3,0.0,0.41,110.3%*,i,
O=C(NC(=S)N1CCCCC1)C12CC3CC(CC(C3)C1)C2,i,i,-2.68,i,i,-13.2,nt,nt,nt,nt,
CC1(C)C(=O)OC(/C=C\c2cccc([N+](=O)[O-])c2)C(C)(C)C1=O (stereo not drawn),i,i,0.62,i,i,-8.5,nt,nt,nt,nt,
CCCCn1c(N)c(S(=O)(=O)c2ccc(C)cc2)c2nc3ccccc3nc21,14*,i,0.03,i,i,-7.8,88.0*,0.38*,71.0%*,93.0%*,
Cc1ccc(NC(=O)Nc2ccc(F)cc2)cc1Cl,10*,i,0.7,i,i,-6.8,69.5*,0.446,61.3%*,i,
Cc1cccc(C)c1OCC(O)CN(Cc1ccccc1O)C1CCCCC1 (stereo not drawn),7*,i,-1.15,i,i,-16.6,94.0*,0.415,113.7%*,55.0%*,KCNQ1 APC inh=+
COc1ccc(-c2cc(=NC(CC(C)C)C(=O)O)c3cc(C)ccc3o2)cc1 (stereo not drawn),9*,i,-0.3,i,i,-16.4,70.0*,0.454,i,54.0%*,

# High-throughput results (PubChem BioAssay)
